Test results from ChEMBL document CHEMBL5143731, “N-Acylamino Saccharin as an Emerging Cysteine-Directed Covalent Warhead and Its Application in the Identification of Novel FBPase Inhibitors toward Glucose Reduction” (J Med Chem, 2022).
The source made the active and inactive calls. The rule behind the calls is not given here.

Experiments:
Homo sapiens [1] = species: Homo sapiens; assay: Selectivity ratio of IC50 for human FBPase to IC50 for recombinant ALDOB (unknown origin)
In short: (§1)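 Aldolase (ALDOA/B/C) IC50 by NADH-coupled assay: enzyme plus serial compound dilutions, 0.41 mM NADH and TPI in 0.1 M Tris pH 7.4/0.2 M K-acetate, 3 min at 37 °C. Started with FBP and […], A340 read every 30 s for 6 min. Ratios against the FBPase IC50 from malachite green phosphate assay (620 nm).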

Mus musculus [2] = assay: Hypoglycemic activity in ICR mouse assessed as improvement in glucose tolerance at 10 to 30 mg/kg, ip administered 1 hr prior to oral glucose at 2 g/kg and measured after 0.25 hr by OGTT; conditions: dose 10-30 mg/kg
[3] = Drug uptake in 12 hrs fasted ICR mouse assessed as plasma concentration at 30 mg/kg, ip measured after 6 hrs by LC-MS/MS analysis; assay type: ADME, organism-based; conditions: in vivo
In short: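 Plasma levels of parent and of released saccharin followed over 0−24 h after a single 30 mg/kg ip dose to 12 h-fasted male ICR mice. Plasma was obtained from K2EDTA blood (4 °C spin, stored at −70 °C) and measured by LC−MS/MS.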

Mus musculus [4] = assay: Hypoglycemic activity in 12 hrs fasted ICR mouse assessed as reduction in blood glucose AUC (0 to 2 hrs) at 30 mg/kg, ip measured after 2 hrs; assay type: functional; design: scale not given: the % may be the effect or the level left
In short: (§2)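 OGTT: 12 h-fasted ICR mice (n = 6 per group) dosed ip (10 or 30 mg/kg in 10% ricinus oil/water), with vehicle and metformin 250 mg/kg controls, 1 h before oral glucose 2 g/kg. Tail blood glucose by glucometer at 0, 0.25, 0.5, 1, 1.5 and 2 h; AUC 0−2 h computed. Food withheld.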

Mus musculus [5] = assay: Hypoglycemic activity in 12 hrs fasted ICR mouse assessed as glucose lowering effect at 10 to 30 mg/kg, ip measured after 2 hrs; assay type: functional, organism-based; conditions: dose 10-30 mg/kg
In short: (§3)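 Fasted (12 h) male ICR mice received one intraperitoneal dose in 10% ricinus oil/water vehicle; metformin 250 mg/kg served as control. Food was withheld. Tail blood glucose was read by glucometer at 0, 1, 2, 4 and 6 h.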

Mus musculus [6] = assay: Hypoglycemic activity in 12 hrs fasted ICR mouse assessed as reduction in blood glucose AUC (0 to 2 hrs) at 10 mg/kg, ip measured after 2 hrs; assay type: functional; design: scale not given: the % may be the effect or the level left; in short: as §2
Homo sapiens [7] = species: Homo sapiens; assay: Selectivity ratio of IC50 for human FBPase to IC50 for human GAPDH
In short: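 Recombinant human GAPDH (His-tag, E. coli; 0.1 mg/mL final) preincubated 30 min with compound in 10 mM sodium pyrophosphate pH 8.5 at 37 °C. Started with arsenate, 4 mM NAD+ and 12 mM G3P; A340 at 4 min. Ratio taken against FBPase IC50 from the malachite green phosphate-release assay.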

[8] = target: Epidermal growth factor receptor (Homo sapiens) (UniProt P00533); assay: Inhibition of EGFR (unknown origin) at 300 uM measured after 40 mins in presence of ATP by luminescence assay relative to control
Sequence of Epidermal growth factor receptor (Homo sapiens) (P00533 whole entry): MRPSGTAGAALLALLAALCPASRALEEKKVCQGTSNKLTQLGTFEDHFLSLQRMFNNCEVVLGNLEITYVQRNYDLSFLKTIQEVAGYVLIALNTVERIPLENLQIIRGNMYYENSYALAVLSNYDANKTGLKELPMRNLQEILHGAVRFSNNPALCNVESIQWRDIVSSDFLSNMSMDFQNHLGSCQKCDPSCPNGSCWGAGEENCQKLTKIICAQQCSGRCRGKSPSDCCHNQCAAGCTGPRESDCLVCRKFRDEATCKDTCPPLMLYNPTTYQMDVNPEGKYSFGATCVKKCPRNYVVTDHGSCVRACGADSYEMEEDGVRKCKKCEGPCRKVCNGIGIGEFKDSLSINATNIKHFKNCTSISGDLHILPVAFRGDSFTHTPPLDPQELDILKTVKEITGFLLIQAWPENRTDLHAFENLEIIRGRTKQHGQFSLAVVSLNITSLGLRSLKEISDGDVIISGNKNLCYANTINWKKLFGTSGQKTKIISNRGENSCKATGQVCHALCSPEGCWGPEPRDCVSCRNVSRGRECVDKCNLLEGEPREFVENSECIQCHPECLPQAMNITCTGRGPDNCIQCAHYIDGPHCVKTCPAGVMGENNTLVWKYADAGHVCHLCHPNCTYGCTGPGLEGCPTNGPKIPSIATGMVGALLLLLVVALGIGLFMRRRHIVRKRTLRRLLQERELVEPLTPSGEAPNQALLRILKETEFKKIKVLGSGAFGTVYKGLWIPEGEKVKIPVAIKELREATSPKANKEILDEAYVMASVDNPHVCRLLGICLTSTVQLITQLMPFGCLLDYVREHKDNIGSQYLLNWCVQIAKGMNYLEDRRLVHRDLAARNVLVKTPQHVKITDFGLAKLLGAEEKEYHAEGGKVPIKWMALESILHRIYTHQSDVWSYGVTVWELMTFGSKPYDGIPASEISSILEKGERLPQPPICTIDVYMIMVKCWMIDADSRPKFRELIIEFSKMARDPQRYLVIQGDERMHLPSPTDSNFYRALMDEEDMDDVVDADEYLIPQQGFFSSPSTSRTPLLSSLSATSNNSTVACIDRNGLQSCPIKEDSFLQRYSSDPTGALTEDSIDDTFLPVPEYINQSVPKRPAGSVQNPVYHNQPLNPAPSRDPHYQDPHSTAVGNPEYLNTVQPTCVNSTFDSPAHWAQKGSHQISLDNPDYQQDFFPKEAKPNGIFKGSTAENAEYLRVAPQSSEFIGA
In short: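 Kinase reaction (50 μL): 40 mM Tris pH 7.4, 10 mM MgCl2, 0.1 mg/mL BSA, 1 mM DTT, 10 μM ATP, kinase and substrate, with 1% final DMSO. Run 40 min at 30 °C. Residual ATP read by Kinase-Glo Plus luminescence, inversely related to kinase activity.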

Mus musculus [9] = assay: Hypoglycemic activity in ICR mouse assessed as glucose lowering effect at 30 mg/kg, ip measured after 2 to 6 hrs; assay type: functional, organism-based; conditions: time 2-6 hrs; in short: as §3
[10] = Half life of the compound in DMSO; assay type: physicochemical
In short: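 Electrophile (20 μmol) incubated at 37 °C either in pH 7.4 buffer, or in DMSO-d6/D2O (5:1), with or without glutathione. Decay followed by 1H NMR kinetics. First-order rate constant kpseudo-1st taken from ln[electrophile] versus time; t1/2 = 0.693/(60×k), in min.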

Homo sapiens [11] = species: Homo sapiens; assay: Selectivity ratio of IC50 for human FBPase to IC50 for recombinant ALDOA (unknown origin); in short: as §1
[12] = target: T1, Fructose-1,6-bisphosphatase 1 (Homo sapiens) (UniProt P09467); assay: Inhibition of human FBPase in ICR mouse serum starved primary hepatocytes assessed as glucose lowering effect; assay type: cell-based; conditions: Hepatocyte, dose 50-300 µM
T1 sequence (whole entry): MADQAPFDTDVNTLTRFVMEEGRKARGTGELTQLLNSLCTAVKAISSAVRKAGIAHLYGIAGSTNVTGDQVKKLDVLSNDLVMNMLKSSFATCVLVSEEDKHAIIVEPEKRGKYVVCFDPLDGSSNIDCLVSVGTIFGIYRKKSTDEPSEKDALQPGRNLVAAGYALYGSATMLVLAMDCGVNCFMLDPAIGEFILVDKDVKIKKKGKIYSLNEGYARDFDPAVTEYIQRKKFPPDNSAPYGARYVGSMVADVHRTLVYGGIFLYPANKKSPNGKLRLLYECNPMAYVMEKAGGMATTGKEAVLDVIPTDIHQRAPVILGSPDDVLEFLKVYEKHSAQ
In short: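 Primary mouse hepatocytes serum-starved overnight, then exposed in DMEM for 6 h to test compounds (50−300 μM), metformin 1 mM or saccharin 50 or 100 μM. Gluconeogenesis assessed as glucose in the culture medium. Mean ± SEM reported, Student's t-test versus vehicle.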

Ratio IC50 (Homo sapiens [1]): > 25 | Cp [3]: Active | Ratio IC50 (Homo sapiens [7]): > 25 | inhibition [8]: < 50% | half-life [10]: > 6.94 days | Ratio IC50 (Homo sapiens [11]): > 25 | inhibition [12]: Active
SMILES: O=C(NCc1ccccc1)N1C(=O)c2ccccc2S1(=O)=O
Activity (Mus musculus [2]): Active | Activity (Mus musculus [4]): 17.7% | Activity (Mus musculus [5]): Active | Activity (Mus musculus [6]): 20.2% | Activity (Mus musculus [9]): Active
